pIC50: −log10 of the molar value.
Experiments:
[1] = Antiinflammatory activity in human neutrophils assessed as inhibition of fMLP/CB-induced elastase release using MeO-Suc-Ala-Ala-Pro-Val-p-nitroanilide as elastase substrate preincubated for 5 mins followed by fMLP/CB-induction; type: functional, cell-based; conditions: Neutrophil
How it was run: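 Donor neutrophils (dextran/Ficoll/hypotonic lysis, held at 4 °C in Ca2+-free HBSS pH 7.4) at 6 × 10^5 cells/mL, equilibrated with 100 μM MeO-Suc-Ala-Ala-Pro-Val-p-nitroanilide at 37 °C for 2 min. Compound or 0.1% DMSO vehicle added for 5 min, then activated with FMLP 100 nM plus CB 0.5 μg/mL. A405 read continuously. IC50 given as mean ± SEM, n = 3 or 4.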

[2] = Antiinflammatory activity in human neutrophils assessed as inhibition of FMLP/cytochalasin B-induced superoxide anion generation by measuring superoxide dismutase-inhibitable reduction of ferricytochrome c preincubated for 5 mins followed by FMLP/cytochalasin B-induction by spectrophotometric analysis; type: functional, cell-based; conditions: Neutrophil
How it was run: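 Neutrophils isolated from healthy donor venous blood (20−30 years old) by dextran sedimentation, Ficoll Hypaque centrifugation and hypotonic erythrocyte lysis, kept at 4 °C in Ca2+-free HBSS pH 7.4. Cells (6 × 10^5 cells/mL) with 0.5 mg/mL ferricytochrome c and 1 mM Ca2+, 37 °C 2 min; compound or 0.1% DMSO 5 min; CB 1 μg/mL 3 min; FMLP 100 nM. A550 followed continuously, ±SOD 100 U/mL; IC50, mean ± SEM, n = 3 or 4.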

Compound | pIC50 [1] | pIC50 [2]
COc1cc(O)cc(CCc2cccc(O)c2)c1Cc1ccc(O)cc1 | 5.55 | 5.77
COc1cc2ccc3c(-c4c(O)cc(OC)c5c4ccc4cc(O)c(OC)cc45)c(O)cc(OC)c3c2cc1O | 5.80 | 5.55
COc1c(O)cc2ccc3c(Cc4ccc(O)cc4)c(O)ccc3c2c1OC | 5.89 | 5.85
COc1cc2c(ccc3c(-c4c(O)cc(OC)c5c4ccc4cc(O)ccc45)c(O)cc(OC)c32)cc1O | 5.77 | 5.72
COc1cc(CCc2cccc(O)c2)c(Cc2ccc(O)cc2)c(O)c1Cc1ccc(O)cc1 | 5.96 | 5.96
COc1cc(O)c(-c2c(O)cc3c(c2OC)-c2ccc(O)cc2CC3)c2c1-c1ccc(O)cc1CC2 | 5.85 | 5.74
COc1cc(O)c(Cc2ccc(O)cc2)c(CCc2cccc(O)c2)c1 | 5.66 | 5.44
COc1c(Cc2ccc(O)cc2)c(O)c(Cc2ccc(O)cc2)c2c1-c1ccc(O)cc1CC2 | 5.74 | 5.96
COc1cc(O)cc(CCc2ccc(O)c(OC)c2)c1 [GIGANTOL] | 5.49 | 5.68
COc1cc(O)cc2c1-c1cc(-c3c(O)cc(OC)c4c3ccc3cc(O)ccc34)c(O)cc1CC2 | 5.92 | 5.38
COC1=CC(=O)C2=C(CCc3cc(O)ccc32)C1=O | < 5.00 | < 5.00
COc1cc(O)cc2c1-c1ccc(O)cc1CC2 | < 5.00 | 6.40
COc1cccc(CCc2c(Cc3ccc(O)cc3)c(O)cc(OC)c2Cc2ccc(O)cc2)c1 | 5.38 | 5.20
COc1c(O)cc2ccc3cc(O)ccc3c2c1OC [NUDOL] | < 5.00 | 5.77
COc1cc2c(ccc3c(-c4c(O)cc(OC)c5c4ccc4cc(O)c(OC)cc45)c(O)cc(OC)c32)cc1O | 6.52 | 5.82
COc1c(O)c(-c2c(O)c(OC)c(OC)c3c2CCc2cc(O)ccc2-3)c2c(c1OC)-c1ccc(O)cc1CC2 | < 5.00 | 5.60
COc1cc2c(ccc3cc(O)c(OC)c(OC)c32)cc1O | 5.68 | 5.70
COc1cc2c(cc1O)CCc1cc(O)c(OC)c(OC)c1-2 | 5.24 | 6.70
COc1cc(O)cc(CCc2ccccc2)c1 | < 5.00 | 5.19
CC[C@@H](CC[C@@H](C)[C@H]1CC[C@H]2[C@@H]3CC=C4C[C@@H](O[C@@H]5O[C@H](CO)[C@@H](O)[C@H](O)[C@H]5O)CC[C@]4(C)[C@H]3CC[C@]12C)C(C)C | < 5.00 | < 5.00
COc1cc2c(cc1O)CCc1c(-c3c(O)cc(OC)c4c3CCc3cc(O)ccc3-4)c(O)cc(OC)c1-2 | 6.15 | 5.62

Compound | pIC50 [1] | pIC50 [2]
COc1cc(O)c(Cc2ccc(O)cc2)c2c1-c1ccc(O)cc1CC2 | 5.70 | 6.70
COc1cc(O)c(Cc2ccc(O)cc2)c(CCc2cccc(O)c2)c1Cc1ccc(O)cc1 | 6.15 | 6.15
COc1cc(O)cc2c1-c1cc(-c3c(O)cc(OC)c4c3CCc3cc(O)ccc3-4)c(O)cc1CC2 | 6.30 | 5.82
COc1c(O)c(Cc2ccc(O)cc2)c2ccc3cc(O)ccc3c2c1OC | 5.72 | 5.80
COc1c(Cc2ccc(O)cc2)c(O)cc2c1-c1ccc(O)cc1CC2 | 5.70 | 6.70
O=Cc1ccc(O)cc1 [4-HYDROXYBENZALDEHYDE] | 5.48 | < 5.00
COc1c(O)cc2c(c1OC)-c1ccc(O)cc1CC2 [ERIANTHRIDIN] | 5.70 | 6.52
COc1cc2ccc3cc(O)ccc3c2c(OC)c1O | 5.31 | 5.59
COc1cc(CCc2cccc(O)c2)cc(O)c1-c1c(O)cc(OC)c2c1CCc1cc(O)ccc1-2 | < 5.00 | 5.31
COc1cc(CCc2cccc(O)c2)cc(O)c1Cc1ccc(O)cc1 | 6.05 | 5.66
COc1cc(O)c(-c2c(O)cc(OC)c3c2ccc2cc(O)ccc23)c2c1-c1ccc(O)cc1CC2 [CIRRHOPETALANTHRIN] | 6.22 | 6.05
COc1cccc(CCc2cc(O)cc(OC)c2)c1 | < 5.00 | 5.19
COc1cc(O)cc(CCc2cccc(O)c2)c1-c1c(OC)cc(O)c2c1CCc1cc(O)ccc1-2 | 6.22 | 6.40
COc1cc(O)c(-c2c(O)c(Cc3ccc(O)cc3)c3c(c2OC)-c2ccc(O)cc2CC3)c2c1-c1ccc(O)cc1CC2 | 6.40 | 6.70
COc1cc(O)cc(CCc2cccc(O)c2)c1 [BATATASIN III] | 5.33 | 6.05
CCOCc1ccc(O)cc1 | < 5.00 | < 5.00
CC(C)C[C@@](O)(CC(=O)OCc1ccc(O[C@@H]2O[C@H](CO)[C@@H](O)[C@H](O)[C@H]2O)cc1)C(=O)OCc1ccc(O[C@@H]2O[C@H](CO)[C@@H](O)[C@H](O)[C@H]2O)cc1 | < 5.00 | < 5.00
COc1cc(O)c(Cc2ccc(O)cc2)c2ccc3cc(O)ccc3c12 | 6.05 | 6.30
COc1cc(O)c(-c2c(O)cc(OC)c3c2ccc2cc(O)ccc23)c2ccc3cc(O)ccc3c12 [CIRRHOPETALANTHIN] | 6.22 | 5.85
CC[C@H](Nc1ncnc2[nH]cnc12)c1nc2cccc(F)c2c(=O)n1-c1ccccc1 [IDELALISIB] | 6.52 | 7.00
